Source: PubChem
bCat KO growth – beta-catenin-lacking colon tumor cell growth suppression | AID 818 | hit rate 1.5% among 140,000 | HCT116 beta-catenin knockout viability, CellTiter-Glo, 60 h; hits give low values | viability, % at 10 µM;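 active = viability at or under a set limit, the compound median less 4 SD, cut at about 6% in these data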;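 note: 0% = Hyamine 1622 control at 20 µM and 100% = untreated cell control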
Lung fibro prol – blocks proliferation of human lung fibroblasts | LL 47 human lung fibroblast viability, ATP luminescence; hits give low values | viability, % at 10 µM | hit rate 1.1% among 85,000 | AID 719;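 active = viability at or below 50% in the single dose screen; inactive = viability above 50%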;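 note: compound exposure lasted 72 h before the ATP readout; 100% = median luminescence of untreated cell-only wells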
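Test system: LL 47 human lung fibroblasts; Quantity: 1,150 cells/well; Buffer or medium: IMEM plus 15% FBS; Dosing: tenfold compound dosing solution, DMSO at 0.1%; Timing: overnight cell rest, 72 h compound treatment at 37 °C; Detection: ATP-based CellTiter-Glo luminescent readout; Read-out basis: viability percentage against median untreated-cell control; Controls: cell-only wells, no compound.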
Cav32 inh – human Cav3.2 channel inhibition, primary screen. O95180. Cav3.2-expressing cells, Fluo-4 calcium fluorescence FDSS; hits give low values. hit rate 4% among 100,000. AID 449739. B-score at 10 µM;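 active = single-dose well whose peak fluorescence ratio is a statistical outlier from its plate by either plate-standardised score or position-corrected B-score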
HUVEC prolif 384 – inhibitors of human endothelial cell proliferation; HUVEC proliferation, CellTiter-Glo luminescence, 72 h; hits give low values; viability, % at 10 µM (by protocol); hit rate 1.1% among 86,000; AID 648;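 active = viability at or below 30%; inactive = viability above 30%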;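 note: 100% = median luminescence of DMSO-only cell control wells on each plate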
HCT116 PTEN-null – suppresses growth of cells with PTEN deletion; HCT116 PTEN-null viability, CellTiter-Glo, 60 h; hits give low values; hit rate 1.2% among 140,000; viability, % at 10 µM;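 active = viability at or below a set limit, 4 SD under the median of all tested compounds, cut at about 3.7% in these data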;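 note: PTEN knockout HCT116 line with beta catenin targeted HCT116 as companion control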
H69AR growth 86K – growth inhibitors of human H69AR lung tumor cells | H69AR lung tumor viability, ATP luminescence, 72 h; hits give low values | viability, % at 10 µM | hit rate 6% among 85,000 | AID 598;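 active = viability at or below 40%; inactive = viability above 40%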;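 note: multidrug resistant small cell line overexpressing MRP-1 efflux transporter; 100% = mean luminescence of untreated control wells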
The depositor's hits bear a star; / = not tested or not shown. The list is not random: actives were taken first. Their share in the collection is about 7.1%.

SMILES	bCat KO growth	Lung fibro prol	Cav32 inh	HUVEC prolif 384	HCT116 PTEN-null	H69AR growth 86K
Cc1ccc(NC(=O)COC(=O)/C=C/c2cccs2)c(C)c1	96.1	/	/	/	96.4	/
CSc1nc(C)cc(SCC(=O)N/N=C/c2ccccc2)n1	95.0	/	/	/	106.5	/
CN(C)c1ccc(/C=C/c2cc[n+](C)cc2)cc1	8.5	101.3	-1.41	95.8	14.4	43.0
CC(C)c1ccc(Oc2cccc(C(=O)/C(C#N)=C/N(C)C)c2)cc1	91.0	95.8	-2.36	92.0	94.9	96.6
O=c1c2c3nc4ccccc4nc3n(-c3ccc4c(c3)OCCO4)c2ncn1CC1CCCO1 (stereo not drawn)	/	109.0	/	101.8	/	90.2
CC(C)CC(=O)NC(=S)Nc1ccc(S(=O)(=O)Nc2nccs2)cc1	97.9	/	/	/	102.2	/
COc1ccc(C(=O)c2ccc(OC)cc2O)c(O)c1	64.1	88.7	0.273	90.2	86.1	32.0*
CC(=O)c1sc(Nc2nc3ccc(F)cc3s2)nc1C	49.8	94.3	-0.00473	56.6	50.0	20.8*
Cc1noc2ncnc(Sc3ccc(Cl)cc3)c12	83.0	56.5	-0.0375	47.3	83.2	1.8*
CCC(=O)Nc1cc(C(C)(C)C)ccc1C(C)=O	96.7	/	/	/	104.6	/
O=C1CN(C(=O)c2cc(Br)c(Br)s2)c2ccccc2N1	32.5	79.1	-5.56*	41.8	30.6	15.9*
CCn1c(SC(C)C)nnc1-c1cc(-c2ccccc2)sc1N	46.4	100.0	-3.66*	77.0	50.6	87.0
O=C(N/N=C/c1ccncc1)c1ccccc1	90.6	/	0.696	/	97.0	/
Cc1cc(C(=O)Nc2ccc(N3CCOCC3)cc2)c2ccccc2n1	81.1	100.2	0.563	89.0	74.8	90.8
Cc1oc2c(C)c3oc(=O)c4c(c3cc2c1C)CCCC4	65.8	/	-0.138	81.1	62.9	13.6*
CCCN(CCC)C(=O)CSc1ncccc1C(=O)O	95.4	103.4	/	95.3	101.1	88.8
CCC(c1nnnn1C(C)(C)C)N1CCN(c2cc(Cl)ccc2C)CC1 (stereo not drawn)	70.0	98.6	-3.78*	101.7	76.0	100.4
Cc1c(NC(=O)CC(=O)Nc2c(C)n(C)n(-c3ccccc3)c2=O)c(=O)n(-c2ccccc2)n1C	96.8	90.3	0.381	101.2	95.0	84.9
COc1cccc(-c2csc(N3CCN(C(=S)Nc4ccccc4)CC3)n2)c1	94.5	/	-0.0561	/	95.2	/
Cc1ccccc1Cn1c(=N)n(CC(=O)c2ccc([N+](=O)[O-])cc2)c2ccccc21	1.9*	/	/	/	1.4*	/
OC(COCCOc1ccc(Br)cc1)CN1CCCCC1 (stereo not drawn)	89.5	/	/	/	89.5	/
O=C(CSc1nnc(-c2ccc(O)cc2)n1Cc1ccco1)c1cccs1	62.1	104.2	0.0267	97.4	61.4	71.7
Cc1cc(N2CCCCCC2)nc2ccc(F)cc12	/	/	-0.776	/	/	/
O=c1c(S(=O)(=O)c2ccc(Cl)cc2)cn(Cc2ccccc2F)c2ccc(F)cc12	64.1	/	/	/	65.4	/
COc1ccc(C2NC(c3ccc(OC)cc3)C(c3ccccc3)C(=O)C2c2ccccc2)cc1 (stereo not drawn)	81.1	/	/	/	66.7	/
SMILES	bCat KO growth	Lung fibro prol	Cav32 inh	HUVEC prolif 384	HCT116 PTEN-null	H69AR growth 86K
Cc1cccc(NC(=O)c2ccc(COc3cccc4ccccc34)o2)n1	74.8	/	/	/	81.5	/
O=C(CCCc1nc(-c2ccccc2Cl)no1)NCc1cccnc1	106.8	98.8	0.313	94.7	99.2	39.0*
CCOc1cc(-c2cc(-c3ccc(C)o3)nc(N)c2C#N)ccc1O	59.8	83.3	1.02	52.2	57.6	12.2*
CC(=O)c1ccc(OCC(O)CN2CCN(CCN3C(=O)c4cccc5cccc(c45)C3=O)CC2)cc1 (stereo not drawn)	34.6	/	/	/	36.7	/
CC(=O)Nc1cccc(NC(=O)Cc2nc(-c3ccccc3)sc2-c2ccc(C)cc2)c1	9.8	/	/	/	1.4*	/
CCCNC(=O)C1CCN(S(=O)(=O)c2c(C)noc2/C=C\c2ccc(OC)cc2)CC1	87.1	91.0	0.899	73.5	96.0	90.3
O=C(CN(C(=O)c1ccccc1Cl)C1CCCCC1)Nc1ccc(Cl)c([N+](=O)[O-])c1	44.2	/	-9.92*	/	25.4	/
O=C(NCCSCc1ccco1)Nc1cccc(Cl)c1	73.0	100.9	-4.46*	103.4	82.0	86.7
